Values after ≈ are worked out from the molar mass of the structure shown.
Legend:
[1] = DPPH radical scavenging assay; details: 30 min, absorbance at 517 nm, triplicate, mean ± SD
How it was run: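 DPPH dissolved in methanol (180 µL) mixed with 20 µL methanolic compound solutions at 0.1, 1, 10 and 100 μg/mL. Mixture shaken, held 30 min at room temperature in dark, A517. Controls: methanol blank, ascorbic acid positive. Triplicate. % scavenging = (A blank − A test)/A blank × 100; IC50 from concentration–scavenging plot.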

[2] = ABTS radical scavenging assay; details: 10 min, absorbance at 734 nm, triplicate, mean ± SD
How it was run: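 ABTS•+ formed from 7 mM ABTS in water plus 2.45 mM potassium persulfate, kept dark at room temperature 12–16 h, then diluted in methanol to A734 0.70 ± 0.02 at 30 °C. Methanolic compound dilutions (20 µL) added to 180 µL radical, 10 min in dark, A734. Controls: methanol blank, ascorbic acid reference. Fresh radical each run. Triplicate. % scavenging versus blank gives IC50.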

FRAP assay = details: for FRAP (10 μg/mL): absorbance at 593 nm, 30 min, triplicate
How it was run: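 Working reagent: 300 mM acetate buffer pH 3.6, 10 mM TPTZ in 40 mM HCl, and 20 mM FeCl3·6H2O, mixed 10:1:1 and warmed to 37 °C. Methanolic samples reacted 30 min. Ascorbic acid in water used as standard, methanol as blank. Fe²⁺–TPTZ complex read at 593 nm. Triplicate, mean reported.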

Hela cancer cell = assay: SRB anticancer assay, Hela cells; type: cell-based, Human
How it was run: (§1)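 HeLa cells were grown in DMEM; CaSki and MDCK in RPMI-1640. All media had 10% FBS and 1% antibiotic–antimycotic, at 37 °C, 5% CO2. Cells seeded at 5×10^3/well overnight, triplicate, then given four concentrations for 48 h. Untreated cells served as control. SRB staining: ice-cold 70% acetone fixation, 0.4% SRB, Tris solubilisation, A540. IC50 from cancer lines, CC50 from MDCK, TI derived.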

Caski cancer cell = assay: SRB anticancer assay, Caski cells; type: cell-based
How it was run: as §1

[3] = SRB cytotoxicity assay, MDCK cells; type: cell-based, canine; details: dog
How it was run: as §1

O=C1O[C@H]([C@@H](O)CO)C(O)=C1O [Ascorbic acid]
IC50 DPPH [1]: 10.75 ± 0.66 µg/mL (≈ 61 µM)
IC50 ABTS [2]: 4.760 ± 0.05 µg/mL (≈ 27 µM)
FRAP absorption value (FRAP assay; Fe3+ reducing power): 2.140 nm
FRAP (10 μg/mL) (FRAP assay): 2.140 ± 0.78

COc1ccc2cc3[n+](cc2c1OC)CCc1cc2c(cc1-3)OCO2 [Berberine]
IC50 DPPH [1]: 33.16 ± 1.60 µg/mL
IC50 ABTS [2]: 86.29 ± 2.11 µg/mL
FRAP (10 μg/mL) (FRAP assay): 0.001 ± 0.66
TI (therapeutic index) (Hela cancer cell; CC50 MDCK / IC50 Hela): 25.29
IC50 (Hela cancer cell; Homo sapiens, HeLa, 48 h, read-out: IC50 Hela): 4.5 ± 0.08 µg/mL
TI (therapeutic index) (Caski cancer cell; CC50 MDCK / IC50 Caski): 20.17
IC50 (Caski cancer cell; Homo sapiens, Ca-Ski, 48 h, read-out: IC50 Caski): 5.64 ± 0.11 µg/mL
CC50 at 48 h [3]: 113.8 ± 0.51 µg/mL

Reference: publication PMC5198934 (Saudi Journal of Biological Sciences, 2015)
